The values below come from ChEMBL document CHEMBL1125831, “Synthesis and quantitative structure-activity relationship analysis of 2-(aryl or heteroaryl)quinolin-4-amines, a new class of anti-HIV-1 agents” (J Med Chem, 1991).

Series [1] in a line: In vitro toxicity on uninfected Phytohemagglutininin stimulated human PBM cell. It counts as cell-based. An outline of the steps: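 Human PBM cells stimulated with phytohemagglutinin and left uninfected. Cell toxicity reported as minimum toxic concentration (MTC).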
Series [2] relates to Human immunodeficiency virus 1. In words: In vitro antiviral activity in Phytohemagglutininin stimulated human PBM cells infected with HIV-1 (strain LAV-1). Conditions: Human immunodeficiency virus 1, PBMC. The class given is functional, organism-based. An outline of the steps: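 […] human PBM cells stimulated with phytohemagglutinin, then infected with HIV-1 strain LAV-1. Antiviral activity reported as median effective concentration (EC50).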

In general, EC50 refers to the concentration that produces a half-maximal response. On to `CN(C)CCNc1cc(-c2cccnc2)nc2ccccc12`, for which the MTC in series [1] is greater than 100 µM. Besides, in series [2], the midpoint of the response, the EC50, lay at 1.51 µM.
In the case of `c1ccc(-c2cc(N3CCSCC3)c3ccccc3n2)nc1`, a half-maximal response in series [2] (EC50) required 2.81 µM.
The compound `Nc1cc(-c2ccccc2)nc2ccccc12` yielded an EC50 in series [2] of 25.7 µM. Against the preceding compound, the EC50 is about 9.1-fold higher.
Compound `CCN(CCN(C)C)c1cc(-c2ccncc2)nc2ccccc12` had an MTC in series [1] of 100 µM. The compound also yielded an EC50 in series [2] of 100 µM.
In series [1], `c1cncc(-c2cc(N3CCCC3)c3ccccc3n2)c1` registered an MTC of 100 µM. The compound also registered an EC50 in series [2] of 33.7 µM.
In series [1], `CN1CCN(c2cc(-c3cccnc3)nc3ccccc23)CC1` gave an MTC greater than 100 µM. For the same compound, in series [2], a half-maximal effect (EC50) was put at 1 µM.
With `CN1CCN(c2cc(-c3ccco3)nc3ccccc23)CC1`, in series [2], a half-maximal effect (EC50) was put at 15.8 µM.
In series [1], `CN(C)CCNc1cc(-c2ccco2)nc2ccccc12` displayed an MTC greater than 1 µM. In series [2], this compound had an EC50 of 0.91 µM.
As for `Nc1cc(-c2cccs2)nc2ccccc12`, the MTC in series [1] was found to be 10 µM. The compound further gave an EC50 in series [2] of 34.3 µM.
Consider `CC(C)(C)Nc1cc(-c2ccccc2)nc2ccccc12`, for which the EC50 in series [2] is 100 µM.
Still for that read-out and setting: under `CN(C)CCNc1cc(-c2ccc(Cl)cc2)nc2ccccc12` stands 100 µM; under `CN1CCN(c2cc(-c3ccccn3)nc3ccccc23)CC1`, 5.51 µM.
Turning to `CC(C)CNc1cc(-c2ccccc2)nc2ccccc12`, the MTC in series [1] was 100 µM. The same compound yielded a concentration giving a half-maximal response (EC50) in series [2] of 50.6 µM.
For the compound `CN(C)CCNc1cc(-c2ccc(F)cc2)nc2ccccc12`, in series [1], the MTC was 100 µM. The compound also registered an EC50 in series [2] of 13.2 µM.
Taken in the same sequence, the figures for `CN(C)CCNc1cc(-c2ccccn2)nc2ccccc12` were 100 µM and 1.35 µM.
In series [1], `CC1CCCN(c2cc(-c3ccccn3)nc3ccccc23)C1` (stereo not given) had an MTC of 100 µM. Further, a half-maximal response in series [2] (EC50) required 4.86 µM.
Take `CN(C)CCNc1cc(-c2ccc(Br)cc2)nc2ccccc12`: the MTC in series [1] is 100 µM. For the same compound, the EC50 in series [2] was determined as 44.2 µM.
As to `CN1CCN(c2cc(-c3ccncc3)nc3ccccc23)CC1`, in series [2], a half-maximal response (EC50) required 68.2 µM.
Compound `CN(C)CCNc1cc(-c2cccs2)nc2ccccc12` had an MTC in series [1] of 10 µM. The same compound showed an EC50 in series [2] of 0.57 µM.
For the compound `CC1CCCN(c2cc(-c3ccccc3)nc3ccccc23)C1` (stereo not given), the MTC in series [1] came to 100 µM. Also, in series [2], a half-maximal effect (EC50) was put at 16.7 µM.
In turn, `CC1CCCCN1c1cc(-c2ccccc2)nc2ccccc12` (stereo not given) displayed an MTC in series [1] of 100 µM. Moreover, the EC50 in series [2] came to 26.4 µM.
Taken in the same sequence, the figures for `CN(C)CCNc1cc(-c2ccccc2)nc2ccccc12` were 100 µM and 10 µM.
`Nc1cc(-c2ccccn2)nc2ccccc12`: the MTC in series [1] worked out at 100 µM. This compound registered a 50% effective concentration (EC50) in series [2] of 8.56 µM.
The corresponding values for `CCN(CCN(C)C)c1cc(-c2cccnc2)nc2ccccc12` are 100 µM and 24.2 µM.
Regarding `CC1CCCCN1c1cc(-c2ccccn2)nc2ccccc12` (stereo not given), in series [1], the MTC turned out to be 100 µM. Besides, a half-maximal effect in series [2] (EC50) was put at 4.24 µM.
As to `CN(C)CCNc1cc(-c2ccncc2)nc2ccccc12`, the MTC in series [1] amounted to 100 µM. The compound further came in with an EC50 in series [2] of 36.9 µM.
Compound `Nc1cc(-c2cccnc2)nc2ccccc12` displayed an MTC in series [1] of 85.7 µM. The compound also came in with a 50% effective concentration (EC50) in series [2] of 1 µM.
The corresponding values for `c1cncc(-c2cc(N3CCCCC3)c3ccccc3n2)c1` are 100 µM and 20 µM.
Taken in the same sequence, the figures for `COc1ccc(-c2cc(NCCN(C)C)c3ccccc3n2)cc1` were 10 µM and 10.4 µM.
Compound `CCN(CCN(C)C)c1cc(-c2ccccc2)nc2ccccc12` came in with a concentration for a half-maximal effect (EC50) in series [2] of 34.8 µM. This lies in the double-digit micromolar range.
Turning to `CN1CCN(c2cc(-c3ccccc3)nc3ccccc23)CC1`, the MTC in series [1] was 100 µM. In series [2], a half-maximal response (EC50) required 13.2 µM.
As for `Cc1ccc(-c2cc(NCCN(C)C)c3ccccc3n2)cc1`, in series [1], the MTC amounted to 10 µM. This compound had a 50% effective concentration (EC50) in series [2] of 4.47 µM.
The corresponding values for `CC(C)Nc1cc(-c2ccccc2)nc2ccccc12` are greater than 100 µM and 100 µM.
On to `CC1CCN(c2cc(-c3ccccn3)nc3ccccc23)CC1`, for which, in series [1], the MTC was 100 µM. In series [2], this compound returned an EC50 of 4.08 µM.
Compound `CCN(CCN(C)C)c1cc(-c2cccs2)nc2ccccc12` showed an MTC in series [1] of 100 µM. Also, it took 32.4 µM to reach a half-maximal effect in series [2] (EC50).
Turning to `c1ccc(-c2cc(N3CCOCC3)c3ccccc3n2)nc1`, the 50% effective concentration (EC50) in series [2] worked out at 18.5 µM.
In series [2], `CCN(CCN(C)C)c1cc(-c2ccccn2)nc2ccccc12` had an EC50 of 13.2 µM.
On the same count and under the same terms, next, `CN1CCN(c2cc(-c3cccs3)nc3ccccc23)CC1`: 9.07 µM.
